Measured values: publication PMC8992017 (Journal of medicinal chemistry, 2019)
Entries after “also recorded” stand apart in the source; their conditions may differ.

Test system: ISRE
Experiment: ISRE activity in ISRE-bla THP-1 reporter cells
Type: cell-based
Conditions: compound 5 μM + IFN-α, compared with compound 1
How it was run: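 ISRE-bla THP-1 cells at 5×10^4/well in RPMI with 10% dialyzed FBS, 0.1 mM non-essential amino acids, 1 mM pyruvate and pen/strep. Test compound (1 mM DMSO stock) was diluted in IFN-α medium, giving final 5 μM compound ([…]) and final 100 U/mL IFN-α. Incubation 16 h, then CCF4-AM FRET substrate 3 h at RT in the dark. Excitation 405 nm; background-subtracted 465/535 nm emission ratio. Two-point normalized: reference sulfonamide + IFN-α = 200%, IFN-α alone = 100%; mean ± SEM.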

| Molecule | ISRE activity (in words) |
| --- | --- |
| CCOc1ccc(S(=O)(=O)N(CCCC(=O)O)c2cc(OC)c(Cl)cc2OC)cc1 [Compound 53, 4-((N-(4-chloro-2,5-dimethoxyphenyl)-4-ethoxyphenyl)sulfonamido)butanoic acid] | reduction in ISRE activity |
| CCOc1ccc(NS(=O)(=O)c2cc(OC)c(Cl)cc2OC)cc1 [Compound 31, 4-Chloro-N-(4-ethoxyphenyl)-2,5-dimethoxybenzenesulfonamide] | inactivity |
| CCOc1ccc(S(=O)(=O)N(c2cc(OC)c(Cl)cc2OC)C(C)C)cc1 [Compound 40, N-(4-chloro-2,5-dimethoxyphenyl)-4-ethoxy-N-isopropylbenzenesulfonamide] | retaining ISRE activity |
| COc1cc(NS(=O)(=O)c2ccc(C(N)=O)cc2)c(OC)cc1Cl [Compound 27, 4-(N-(4-chloro-2,5-dimethoxyphenyl)sulfamoyl)benzamide] | lost activity |
| CCOC(=O)CN(c1cc(OC)c(Cl)cc1OC)S(=O)(=O)c1ccc(OCC)cc1 [Compound 49, Ethyl N-(4-chloro-2,5-dimethoxyphenyl)-N-((4-ethoxyphenyl)sulfonyl)glycinate] | retained dual NF-κB and ISRE activities |
| 3-Bromo-N-(4-chloro-2,5-dimethoxyphenyl)-4-ethoxybenzenesulfonamide [Compound 25] | inactive |
| CCCCOc1ccc(S(=O)(=O)Nc2cc(OC)c(Cl)cc2OC)cc1 [Compound 14, 4-Butoxy-N-(4-chloro-2,5-dimethoxyphenyl)benzenesulfonamide] | gradual loss of activity |
| CCOc1ccc(S(=O)(=O)N(Cc2ccccc2)c2cc(OC)c(Cl)cc2OC)cc1 [Compound 46, N-benzyl-N-(4-chloro-2,5-dimethoxyphenyl)-4-ethoxybenzenesulfonamide] | potent analogs |
| COc1cc(NS(=O)(=O)c2ccc([N+](=O)[O-])cc2)c(OC)cc1Cl [Compound 17, N-(4-chloro-2,5-dimethoxyphenyl)-4-nitrobenzenesulfonamide] | either weakly active or completely inactive |
| CCOc1ccc(S(=O)(=O)Nc2cc(OC)c(Cl)c(OC)c2)cc1 [Compound 8, N-(4-chloro-3,5-dimethoxyphenyl)-4-ethoxybenzenesulfonamide] | complete loss of activity; also recorded: slightly skewed ISRE activity |
| CCOc1ccc(S(=O)(=O)Nc2cc(OC)c(N=[N+]=[N-])cc2OC)cc1 [Compound 59, N-(4-azido-2,5-dimethoxyphenyl)-4-ethoxybenzenesulfonamide] | potent |
| COc1ccc(S(=O)(=O)Nc2cc(OC)c(Cl)cc2OC)cc1 [Compound 12, N-(4-chloro-2,5-dimethoxyphenyl)-4-methoxybenzenesulfonamide] | tolerated |
| C#CCN(c1cc(OC)c(Cl)cc1OC)S(=O)(=O)c1ccc(OCC)cc1 [Compound 42, N-(4-chloro-2,5-dimethoxyphenyl)-4-ethoxy-N-(prop-2-yn-1-yl)benzenesulfonamide] | retained activity almost equivalent to that of compound 1 |
| COc1cc(NS(=O)(=O)c2ccc(O)cc2)c(OC)cc1Cl [Compound 11, N-(4-chloro-2,5-dimethoxyphenyl)-4-hydroxybenzenesulfonamide] | not tolerated |
| CCOc1ccc(S(=O)(=O)N(CCCO)c2cc(OC)c(Cl)cc2OC)cc1 [Compound 51, N-(4-chloro-2,5-dimethoxyphenyl)-4-ethoxy-N-(3-hydroxypropyl)benzenesulfonamide] | retained activity in both the assays |
| COc1cccc(S(=O)(=O)Nc2cc(OC)c(Cl)cc2OC)c1 [Compound 23, N-(4-chloro-2,5-dimethoxyphenyl)-3-methoxybenzenesulfonamide] | none of these molecules was active |
| C#CCN(c1cc(OC)c(N=[N+]=[N-])cc1OC)S(=O)(=O)c1ccc(OCC)cc1 [Compound 62, N-(4-azido-2,5-dimethoxyphenyl)-4-ethoxy-N-(prop-2-yn-1-yl)benzenesulfonamide] | very potent |
| CCOC(=O)c1ccc(S(=O)(=O)Nc2cc(OC)c(Cl)cc2OC)cc1 [Compound 29, Ethyl 4-(N-(4-chloro-2,5-dimethoxyphenyl)sulfamoyl)benzoate] | retained partial activity |
| CCOC(=O)CCCN(c1cc(OC)c(Cl)cc1OC)S(=O)(=O)c1ccc(OCC)cc1 [Compound 50, Ethyl 4-((N-(4-chloro-2,5-dimethoxyphenyl)-4-ethoxyphenyl)sulfonamido)butanoate] | retained dual NF-κB and ISRE activities |
| CCOc1ccc(S(=O)(=O)N(CC(C)C)c2cc(OC)c(Cl)cc2OC)cc1 [Compound 41, N-(4-chloro-2,5-dimethoxyphenyl)-4-ethoxy-N-isobutylbenzenesulfonamide] | regained the activity |
| COc1cc(NS(=O)(=O)c2ccc(C(=O)O)cc2)c(OC)cc1Cl [Compound 28, 4-(N-(4-chloro-2,5-dimethoxyphenyl)sulfamoyl)benzoic acid] | lost activity |
| COc1cc(NS(=O)(=O)c2ccc(CNC(=O)OC(C)(C)C)cc2)c(OC)cc1Cl [Compound 20, tert-butyl (4-(N-(4-chloro-2,5-dimethoxyphenyl)sulfamoyl)benzyl)carbamate] | either weakly active or completely inactive |
| CCOc1ccc(S(=O)(=O)Nc2cc(OC)ccc2OC)cc1 [Compound 6, N-(2,5-dimethoxyphenyl)-4-ethoxybenzenesulfonamide] | retained activity |
| C#CCCN(c1cc(OC)c(Cl)cc1OC)S(=O)(=O)c1ccc(OCC)cc1 [Compound 43, N-(but-3-yn-1-yl)-N-(4-chloro-2,5-dimethoxyphenyl)-4-ethoxybenzenesulfonamide] | retained activity almost equivalent to that of compound 1 |

Test system: NF-κB
Experiment: NF-κB activation in THP1-Blue NF-κB reporter cells
Type: cell-based
Conditions: compound 5 μM + LPS, compared with compound 1
How it was run: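 THP1-Blue NF-κB cells at 10^5/well in RPMI with 10% FBS, pen/strep and Normocin. Test compound (1 mM DMSO stock) was diluted into LPS medium, giving final 5 μM compound ([…]), with LPS co-added. After 20 h, supernatant SEAP was measured colorimetrically with QuantiBlue at 630 nm. Two-point normalized: reference sulfonamide + LPS = 200%, LPS alone = 100%; mean ± SEM.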

| Molecule | NF-κB activity (in words) |
| --- | --- |
| CCOc1ccc(S(=O)(=O)N(CCCC(=O)O)c2cc(OC)c(Cl)cc2OC)cc1 [Compound 53, 4-((N-(4-chloro-2,5-dimethoxyphenyl)-4-ethoxyphenyl)sulfonamido)butanoic acid] | retaining the NF-κB activity |
| CCOc1ccc(NS(=O)(=O)c2cc(OC)c(Cl)cc2OC)cc1 [Compound 31, 4-Chloro-N-(4-ethoxyphenyl)-2,5-dimethoxybenzenesulfonamide] | inactivity |
| CCOc1ccc(S(=O)(=O)N(c2cc(OC)c(Cl)cc2OC)C(C)C)cc1 [Compound 40, N-(4-chloro-2,5-dimethoxyphenyl)-4-ethoxy-N-isopropylbenzenesulfonamide] | eliminated the NF-κB activity |
| COc1cc(NS(=O)(=O)c2ccc(C(N)=O)cc2)c(OC)cc1Cl [Compound 27, 4-(N-(4-chloro-2,5-dimethoxyphenyl)sulfamoyl)benzamide] | lost activity |
| CCOC(=O)CN(c1cc(OC)c(Cl)cc1OC)S(=O)(=O)c1ccc(OCC)cc1 [Compound 49, Ethyl N-(4-chloro-2,5-dimethoxyphenyl)-N-((4-ethoxyphenyl)sulfonyl)glycinate] | retained dual NF-κB and ISRE activities |
| 3-Bromo-N-(4-chloro-2,5-dimethoxyphenyl)-4-ethoxybenzenesulfonamide [Compound 25] | inactive |
| CCCCOc1ccc(S(=O)(=O)Nc2cc(OC)c(Cl)cc2OC)cc1 [Compound 14, 4-Butoxy-N-(4-chloro-2,5-dimethoxyphenyl)benzenesulfonamide] | gradual loss of activity |
| CCOc1ccc(S(=O)(=O)N(Cc2ccccc2)c2cc(OC)c(Cl)cc2OC)cc1 [Compound 46, N-benzyl-N-(4-chloro-2,5-dimethoxyphenyl)-4-ethoxybenzenesulfonamide] | potent analogs |
| COc1cc(NS(=O)(=O)c2ccc([N+](=O)[O-])cc2)c(OC)cc1Cl [Compound 17, N-(4-chloro-2,5-dimethoxyphenyl)-4-nitrobenzenesulfonamide] | either weakly active or completely inactive |
| CCOc1ccc(S(=O)(=O)Nc2cc(OC)c(Cl)c(OC)c2)cc1 [Compound 8, N-(4-chloro-3,5-dimethoxyphenyl)-4-ethoxybenzenesulfonamide] | complete loss of activity |
| CCOc1ccc(S(=O)(=O)Nc2cc(OC)c(N=[N+]=[N-])cc2OC)cc1 [Compound 59, N-(4-azido-2,5-dimethoxyphenyl)-4-ethoxybenzenesulfonamide] | potent |
| COc1ccc(S(=O)(=O)Nc2cc(OC)c(Cl)cc2OC)cc1 [Compound 12, N-(4-chloro-2,5-dimethoxyphenyl)-4-methoxybenzenesulfonamide] | tolerated |
| C#CCN(c1cc(OC)c(Cl)cc1OC)S(=O)(=O)c1ccc(OCC)cc1 [Compound 42, N-(4-chloro-2,5-dimethoxyphenyl)-4-ethoxy-N-(prop-2-yn-1-yl)benzenesulfonamide] | retained activity almost equivalent to that of compound 1 |
| COc1cc(NS(=O)(=O)c2ccc(O)cc2)c(OC)cc1Cl [Compound 11, N-(4-chloro-2,5-dimethoxyphenyl)-4-hydroxybenzenesulfonamide] | not tolerated |
| CCOc1ccc(S(=O)(=O)N(CCCO)c2cc(OC)c(Cl)cc2OC)cc1 [Compound 51, N-(4-chloro-2,5-dimethoxyphenyl)-4-ethoxy-N-(3-hydroxypropyl)benzenesulfonamide] | retained activity in both the assays |
| COc1cccc(S(=O)(=O)Nc2cc(OC)c(Cl)cc2OC)c1 [Compound 23, N-(4-chloro-2,5-dimethoxyphenyl)-3-methoxybenzenesulfonamide] | none of these molecules was active |
| C#CCN(c1cc(OC)c(N=[N+]=[N-])cc1OC)S(=O)(=O)c1ccc(OCC)cc1 [Compound 62, N-(4-azido-2,5-dimethoxyphenyl)-4-ethoxy-N-(prop-2-yn-1-yl)benzenesulfonamide] | very potent |
| CCOC(=O)c1ccc(S(=O)(=O)Nc2cc(OC)c(Cl)cc2OC)cc1 [Compound 29, Ethyl 4-(N-(4-chloro-2,5-dimethoxyphenyl)sulfamoyl)benzoate] | retained partial activity |
| CCOC(=O)CCCN(c1cc(OC)c(Cl)cc1OC)S(=O)(=O)c1ccc(OCC)cc1 [Compound 50, Ethyl 4-((N-(4-chloro-2,5-dimethoxyphenyl)-4-ethoxyphenyl)sulfonamido)butanoate] | retained dual NF-κB and ISRE activities |
| CCOc1ccc(S(=O)(=O)N(CC(C)C)c2cc(OC)c(Cl)cc2OC)cc1 [Compound 41, N-(4-chloro-2,5-dimethoxyphenyl)-4-ethoxy-N-isobutylbenzenesulfonamide] | regained the activity |
| COc1cc(NS(=O)(=O)c2ccc(C(=O)O)cc2)c(OC)cc1Cl [Compound 28, 4-(N-(4-chloro-2,5-dimethoxyphenyl)sulfamoyl)benzoic acid] | lost activity |
| COc1cc(NS(=O)(=O)c2ccc(CNC(=O)OC(C)(C)C)cc2)c(OC)cc1Cl [Compound 20, tert-butyl (4-(N-(4-chloro-2,5-dimethoxyphenyl)sulfamoyl)benzyl)carbamate] | either weakly active or completely inactive |
| CCOc1ccc(S(=O)(=O)Nc2cc(OC)ccc2OC)cc1 [Compound 6, N-(2,5-dimethoxyphenyl)-4-ethoxybenzenesulfonamide] | retained activity |
| C#CCCN(c1cc(OC)c(Cl)cc1OC)S(=O)(=O)c1ccc(OCC)cc1 [Compound 43, N-(but-3-yn-1-yl)-N-(4-chloro-2,5-dimethoxyphenyl)-4-ethoxybenzenesulfonamide] | retained activity almost equivalent to that of compound 1 |
